{
  "source": "ChEMBL document CHEMBL3351586",
  "about": "“Diterpenes from a Chinese collection of the brown alga Dictyota plectens” (J Nat Prod, 2014)",
  "key": {"[1]": {"tested_on": "Human immunodeficiency virus 1", "test": "Antiviral activity against VSV-G protein pseudotyped HIV1 system in HEK293T cells assessed as reduction in p24 level after 48 hrs by ELISA", "assay_type": "functional, organism-based", "settings": "Human immunodeficiency virus 1, HEK-293T", "method_in_brief": "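VSV-G-pseudotyped HIV used as a counter-screen to judge the specificity of HA-directed entry inhibitors.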"}, "[2]": {"test": "Antiinflammatory activity in mouse peritoneal macrophages assessed as inhibition of LPS-induced NO production at 10 uM", "assay_type": "functional", "settings": "Peritoneal macrophage cell"}, "[3]": {"test": "Cytotoxicity against HEK293 cells infected with Influenza A virus (A/Viet Nam/1203/2004(H5N1))", "assay_type": "cell-based", "settings": "human", "method_in_brief": "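Cytotoxicity measured on 293T cells and reported as CC50 (μmol/L).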"}, "[4]": {"tested_on": "HEK293", "test": "Inhibition of Influenza A virus (A/Viet Nam/1203/2004(H5N1)) hemagglutinin-mediated entry in HEK293 cells compound pretreated with target cells for 15 mins prior infection measured 48 hrs post infection by luciferase reporter assay", "assay_type": "cell-based", "method_in_brief": "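Entry screen: HIV-based pseudotype bearing H5N1 hemagglutinin (HA). Compounds tested at 30.0 μM. Value reported as percent inhibition of HA-mediated entry.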"}, "[5]": {"tested_on": "HEK293", "test": "Cytotoxicity against HEK293 cells infected with VSV-G protein pseudotyped HIV1", "assay_type": "cell-based", "settings": "Homo sapiens"}, "[6]": {"test": "Antiinflammatory activity in mouse peritoneal macrophages assessed as inhibition of LPS-induced NO production at 1 uM", "assay_type": "functional", "settings": "Peritoneal macrophage cell"}},
  "data": [
    {"smiles": "Cc1ccnc2c1NC(=O)c1cccnc1N2C1CC1", "note": "[NEVIRAPINE]", "values": [
      {"measurement": "IC50", "setting": "[1]", "value": 0.05, "unit": "µM"}
    ]},
    {"smiles": "C=C1C[C@H](O)[C@@H]([C@@](C)(O)CCC=C(C)C)[C@@H](O)[C@@H]2C(C)=CC[C@@H]12", "values": [
      {"measurement": "inhibition at 10 µM", "setting": "[2]", "value": "< 50", "unit": "%"},
      {"measurement": "CC50", "setting": "[3]", "value": "> 60", "unit": "µM"},
      {"measurement": "inhibition", "setting": "[4]", "value": 50, "unit": "%"}
    ]},
    {"smiles": "C=C1CC[C@@H](O)[C@@]2(C)C[C@@H](OC(C)=O)C3=C(C(C)C)CC[C@]3(C)C[C@]12O", "values": [
      {"measurement": "IC50", "setting": "[1]", "value": 16.1, "unit": "µM"},
      {"measurement": "inhibition at 10 µM", "setting": "[2]", "value": "< 50", "unit": "%"},
      {"measurement": "IC50", "setting": "[5]", "value": 53, "unit": "µM"}
    ]},
    {"smiles": "CC(=O)O[C@H]1C/C=C(\\C)CC[C@@H]([C@H](C)CCC=C(C)C)[C@@H](O)/C=C/1C", "values": [
      {"measurement": "IC50", "setting": "[1]", "value": 30.5, "unit": "µM"},
      {"measurement": "inhibition at 10 µM", "setting": "[2]", "value": "< 50", "unit": "%"},
      {"measurement": "IC50", "setting": "[5]", "value": "> 60", "unit": "µM"}
    ]},
    {"smiles": "C/C1=C/CC/C(C)=C/C[C@@]2(C)CC[C@@](O)(C(C)C)[C@@H]2CC1=O", "note": "(relative stereo)", "values": [
      {"measurement": "inhibition at 10 µM", "setting": "[2]", "value": "< 50", "unit": "%"},
      {"measurement": "CC50", "setting": "[3]", "value": "> 60", "unit": "µM"},
      {"measurement": "inhibition", "setting": "[4]", "value": 56, "unit": "%"}
    ]},
    {"smiles": "CC(C)=CCC[C@@H](C)[C@H]1C2=C(C(=O)OC2)[C@H]2C[C@H]2[C@H](C)C[C@H]1O", "values": [
      {"measurement": "inhibition at 10 µM", "setting": "[2]", "value": "< 50", "unit": "%"},
      {"measurement": "CC50", "setting": "[3]", "value": "> 60", "unit": "µM"},
      {"measurement": "inhibition", "setting": "[4]", "value": 62, "unit": "%"}
    ]},
    {"smiles": "CC(=O)OC[C@@H]1/C(C=O)=C\\C/C=C(\\C)C[C@@H](O)[C@H]1[C@H](C)CCC=C(C)C", "values": [
      {"measurement": "IC50", "setting": "[1]", "value": 21.9, "unit": "µM"},
      {"measurement": "inhibition at 10 µM", "setting": "[2]", "value": "< 50", "unit": "%"},
      {"measurement": "IC50", "setting": "[5]", "value": "> 60", "unit": "µM"}
    ]},
    {"smiles": "CC(C)=CCC[C@@H](C)[C@@H]1[C@H](O)C/C(C)=C/C/C=C(/C=O)[C@H]1C=O", "values": [
      {"measurement": "inhibition at 10 µM", "setting": "[2]", "value": 86, "unit": "%"},
      {"measurement": "inhibition at 1 µM", "setting": "[6]", "value": "< 50", "unit": "%"},
      {"measurement": "CC50", "setting": "[3]", "value": "> 60", "unit": "µM"},
      {"measurement": "inhibition", "setting": "[4]", "value": 59, "unit": "%"}
    ]},
    {"smiles": "C=C1CC[C@@H]([C@@](C)(O)CCC=C(C)C)[C@@H](O)[C@@H]2C(C)=CC[C@@H]12", "values": [
      {"measurement": "IC50", "setting": "[1]", "value": 24, "unit": "µM"},
      {"measurement": "inhibition at 10 µM", "setting": "[2]", "value": 90, "unit": "%"},
      {"measurement": "IC50", "setting": "[5]", "value": "> 60", "unit": "µM"},
      {"measurement": "inhibition at 1 µM", "setting": "[6]", "value": "< 50", "unit": "%"}
    ]},
    {"smiles": "C=C1C[C@@H](O)[C@@H]([C@H](C)CCC=C(C)C)[C@@H](O)[C@@H]2C(C)=CC[C@@H]12", "values": [
      {"measurement": "IC50", "setting": "[1]", "value": 26.1, "unit": "µM"},
      {"measurement": "inhibition at 10 µM", "setting": "[2]", "value": "< 50", "unit": "%"},
      {"measurement": "IC50", "setting": "[5]", "value": "> 60", "unit": "µM"}
    ]}
  ]
}
